# An excerpt weighted towards active compounds, which were near 1.6% of everything screened.
# TDP2 inh: human TDP2 enzyme inhibitors, primary screen, biochemical, epi absorbance, recombinant enzyme. T5PNP hydrolysis, p-nitrophenol absorbance 415 nm. inhibition, % at 12.8 µM. actives 0.34% (n = 370,000). Tyrosyl-DNA phosphodiesterase 2 (Homo sapiens), O95551;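 active means inhibition above the mean of all tested compounds plus 3 SD, set per campaign, cut at about 25% in these data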;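 further: 0% = DMSO with enzyme and 100% = buffer with substrate but no TDP2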
# Target sequence (O95551 whole entry, looked up): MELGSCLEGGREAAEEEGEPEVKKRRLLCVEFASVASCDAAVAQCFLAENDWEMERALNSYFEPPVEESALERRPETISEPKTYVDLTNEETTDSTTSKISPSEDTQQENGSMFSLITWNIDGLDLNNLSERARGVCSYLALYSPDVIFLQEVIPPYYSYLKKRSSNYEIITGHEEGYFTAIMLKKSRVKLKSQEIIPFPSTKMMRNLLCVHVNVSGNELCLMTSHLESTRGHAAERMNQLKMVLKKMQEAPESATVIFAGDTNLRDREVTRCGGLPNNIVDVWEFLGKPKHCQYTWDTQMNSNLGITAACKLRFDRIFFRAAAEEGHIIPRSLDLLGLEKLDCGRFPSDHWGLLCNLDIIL
#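 Assay system: recombinant human TDP2 / Reagent: T5PNP substrate at 5 mM, a TopII-DNA adduct mimic / Measured by: epi absorbance from released p-nitrophenol / Evaluation: % inhibition relative to enzyme-containing and enzyme-free wells / Control set: enzyme-free and DMSO wells / Replicates: each compound tested once, singlicate / Schedule: enzyme reaction with compound for 2 h at 37 °C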
# UHRF1 binding: UHRF1 methylated DNA binding inhibitors, primary screen, counter-screen for MBD2 inhibitor project, biochemical, TR-FRET, human UHRF1, single concentration; inhibition, % at 4.4 µM; UHRF1 binding to methylated oligo; actives 0.75% (n = 370,000); E3 ubiquitin-protein ligase UHRF1 (Homo sapiens), Q96T88; AID 687016, 2013; in the data active means inhibition above about 21%;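 further: UHRF1 SRA domain binding a hemimethylated CpG hairpin DNA probe; 0% = median of test compound wells and 100% = reference inhibitor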
# MBD2 inh: inhibitors of MBD2 binding to methylated DNA, primary screen, biochemical, TR-FRET, DNA-binding domain, human | actives 0.31% (n = 370,000) | Methyl-CpG-binding domain protein 2 (Homo sapiens), Q9UBB5 | MBD2 binding to methylated oligonucleotide | AID 686964, 2013 | inhibition, % at 4.4 µM; in the data active means inhibition above about 13%
# LEDGF integ inh: blockers of LEDGF/p75-dependent integrase strand transfer – biochemical, TR-FRET, high throughput, primary screen; HIV-1 integrase (with human LEDGF/p75); TR-FRET IN-LEDGF/p75 DNA integration, Eu/Cy5; inhibition, % at 3.7 µM; actives 0.64% (n = 370,000);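 active means inhibition above the screen-wide mean plus 3 SD, cut at about 13% in these data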;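 further: signal is the Cy5 over europium emission ratio at 671 and 618 nm; 0% = plate median of compound wells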
# TDP2 confirm: human TDP2 enzyme inhibitors, retest, confirmation, biochemical, epi absorbance, recombinant enzyme | shares compounds with TDP2 inh | absorbance read-out | inhibition, % at 12.8 µM | actives 22% (n = 1,100) | AID 743263, 2014; in the data active means inhibition above about 25%;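 further: 0% = vehicle with enzyme and 100% = no enzyme buffer only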
# IN multimer act: HIV-1 IN multimer formation enhancers, counter-screen for LEDGF/p75 integration inhibitor project, biochemical, TR-FRET. actives 17% (n = 2,000). TR-FRET HIV-1 integrase multimerization. AID 1053131, 2014. activation, % at 7.7 µM. shares compounds with LEDGF integ inh; in the data active means activation above about 8.9%
# TRFRET interf: TR-FRET optical interference artefacts, confirmation, artefact control for LEDGF/p75-dependent integration inhibitor project, biochemical, HIV-1 IN multimerization; shares compounds with LEDGF integ inh; TR-FRET optical interference counterscreen; inhibition, % at 7.7 µM; 2,000 tested, under 10 active;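 active means inhibition above the mean over all tested compounds plus 3 SD, which no compound reached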;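 further: 0% = integrase with antibodies and DMSO and 100% = antibodies without integrase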
# IN-LEDGF confirm: inhibitors of HIV-1 IN-LEDGF/p75 DNA integration, confirmation, biochemical, TR-FRET | shares compounds with LEDGF integ inh | TR-FRET LEDGF/p75-dependent HIV-1 integration | inhibition, % at 3.7 µM | actives 36% (n = 2,000) | AID 1053136, 2014; in the data active means inhibition above about 14%
# Starred values were filed as active, the others as inactive; nt = no result shown.
SMILES,TDP2 inh,UHRF1 binding,MBD2 inh,LEDGF integ inh,TDP2 confirm,IN multimer act,TRFRET interf,IN-LEDGF confirm
COCc1cc(C)nc2oc(C(=O)c3ccccc3)c(N)c12,-3,0,-2,3,nt,nt,nt,nt
CN(C)c1cc(Cl)c2nonc2c1N,66*,12,10,26*,54*,1,-4,11
COc1ccccc1/C=C/C(=O)OCC(=O)Nc1ccc(Cl)cn1,29*,-4,-2,4,-1,nt,nt,nt
N#Cc1ccc(-c2ccco2)nc1SCc1ccccc1,-2,5,0,0,nt,nt,nt,nt
CCOC(=O)c1c2c(n(Cc3ccccc3)c1C)C(=O)C(=O)c1ccccc1-2,51*,2,-9,17*,73*,3,-9,72*
O=S1(=O)CC(N2CCCCC2)CN1C1CCCCC1 (stereo not given),-11,1,-2,1,nt,nt,nt,nt
COc1ccc(CC(=O)Oc2ccccc2C)cc1S(=O)(=O)N1CCOCC1,1,0,0,-1,nt,nt,nt,nt
CN1CCN(CC(=O)Nc2ccc(S(=O)(=O)N(C)C)cc2)CC1,33*,22*,10,8,10,nt,nt,nt
COc1ccc(CCNCC(=O)Nc2ccc(C)c(Br)c2)cc1OC,13,-1,1,5,nt,nt,nt,nt
CC1CCCCC1NC(=O)CN1CCC(NC(=O)c2ccc([N+](=O)[O-])cc2)CC1 (stereo not given),-3,2,3,-6,nt,nt,nt,nt
CCc1nnc(NC(=O)Cc2c[nH]c3ccccc23)s1,11,4,0,-2,nt,nt,nt,nt
COc1ccc(/C=N/Nc2nnc(C)n2N)cc1OC(C)=O,42*,8,-5,32*,9,1,-3,3
Cn1c(CNc2ccc(O)cc2)nc2ccccc21,35*,7,-6,16*,1,5,-20,-2
O=C1C=C(Nc2cccnc2)c2ccccc2C1=O,72*,1,-26,29*,59*,4,-14,55*
CC(=O)NC(c1ccco1)c1cc(Cl)c2ccc(Cl)nc2c1O (stereo not given),4,-6,-4,44*,nt,1,-6,6
O=C(Nc1c(-c2ccc3c(c2)OCO3)[nH][nH]c1=O)c1cccc(C(F)(F)F)c1,55*,14,2,20*,9,2,-11,-3
COc1ccc(S(=O)(=O)N2CCC(C(=O)N[C@H](C(=O)N3CCCC3)C(C)C)CC2)cc1,-5,-2,2,3,nt,nt,nt,nt
COc1cccc(-n2cn[nH]c2=S)c1,4,3,2,0,nt,nt,nt,nt
CCOC(=O)C1CCN(CC(=O)N2C(C)CCCC2C)CC1 (stereo not given),27*,0,-1,0,1,nt,nt,nt
COc1cc2[nH]c(Cl)c([N+](=O)[O-])c2cc1OC,40*,9,-2,49*,3,3,-9,9
Cc1ccc(NC(=O)Cc2nnc(SCC(=O)Nc3nncs3)n2C)c(C)c1,29*,1,-2,0,2,nt,nt,nt
CCOc1ccccc1NC(=O)CCn1nc(C)c(S(=O)(=O)N2CCCCC2)c1C,6,0,-3,-1,nt,nt,nt,nt
Cc1ccc(NC2=C(N3CCCCC3)C(=O)c3ccccc3C2=O)cc1,56*,14,-2,17*,61*,1,-4,38*
Cc1ccc(C)c(OCC(=O)N2CCN(c3ncccn3)CC2)c1,4,-1,-3,6,nt,nt,nt,nt
N#Cc1c(-c2ccco2)ccn(Cc2ccc(F)cc2)c1=O,-1,0,-3,5,nt,nt,nt,nt
SMILES,TDP2 inh,UHRF1 binding,MBD2 inh,LEDGF integ inh,TDP2 confirm,IN multimer act,TRFRET interf,IN-LEDGF confirm
CC(=O)Nc1c(S(=O)(=O)c2ccccc2)c2nc3ccccc3nc2n1Cc1ccccc1,2,-3,4,3,nt,nt,nt,nt
CCCCC(=Nc1ccc(N)cc1)C1=C(O)C(C(=O)OC)C(C)(C)CC1=O (stereo not given),60*,13,-6,46*,17,19*,-67,4
Nn1cnnc1N/N=C/c1cccc(Cl)c1Cl,75*,7,2,56*,-3,1,-3,-2
O=C1C=C(O)c2[nH]c(=O)ccc2C1=O,41*,10,-10,26*,42*,30*,-106,51*
Cc1ccc(S(=O)(=O)n2ccc(-c3c(-c4ccc(Cl)cc4)noc3C)n2)cc1,-3,-2,2,3,nt,nt,nt,nt
Cc1cccc(CC(C)NC(=O)CCc2nnc(-c3ccccc3)o2)n1 (stereo not given),-14,5,3,-10,nt,nt,nt,nt
COc1cc(NC(=S)NCCCN2CCOCC2)cc(OC)c1,-3,0,3,-2,nt,nt,nt,nt
O=C(Cn1cnc([N+](=O)[O-])n1)c1ccc(O)c(O)c1,-17,14,5,40*,nt,9.9*,-35,22*
O=C1C(Nc2ccccc2)=C(N2CCCCC2)C(=O)c2ccccc21,59*,8,0,22*,57*,-1,2,34*
Cc1ccc(/C=N/Nc2nncn2N)cc1,78*,11,-2,65*,2,-3,11,4
Cc1[nH]n(-c2ccccc2)c(=O)c1/C=N/N1C(=O)c2cccc3cccc(c23)C1=O,31*,-21,-20,1,7,nt,nt,nt
CN(C)c1ccc(N/C=C/C(=O)C(C)(C)C)cc1,55*,13,-1,25*,-4,12*,-43,1
Cc1ccc(NC(=O)C2CCN(S(=O)(=O)c3ccccc3)CC2)cc1,30*,-2,-6,-4,6,nt,nt,nt
CCC(=O)Nc1nc2ccccc2n1Cc1ccccc1,7,-2,2,6,nt,nt,nt,nt
COc1cc(NC(=O)CNc2cccc(S(=O)(=O)N3CCCC3)c2)cc(OC)c1,8,-1,1,-3,nt,nt,nt,nt
CN1CCN(C2=NC3(CCCC3)C(C#N)C(=O)N2)CC1 (stereo not given),9,-1,2,-1,nt,nt,nt,nt
C[C@H]1COc2cccc(F)c2S(=O)(=O)N1C,-3,0,0,2,nt,nt,nt,nt
N#C/C(=C\c1c(N2CCOCC2)nc2ccccn2c1=O)C(=O)NC1CCS(=O)(=O)C1 (stereo not given),3,-1,-11,-1,nt,nt,nt,nt

# From PubChem
